Results as given in ChEMBL document CHEMBL1124184, “Dopamine autoreceptor agonists as potential antipsychotics. 1. (Aminoalkoxy)anilines” (J Med Chem, 1988).
Active and inactive are the calls of the source. The calls are words filed in the database; no cut-off is given here.

How the values were obtained:
Monkey [1] = experiment: Effect on Inhibition of Sidman avoidance in squirrel monkeys when administered orally; format: functional; settings: in Saimiri, po
How it was run: (§1)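 Sidman avoidance in mature squirrel monkeys; oral dosing at three doses, four animals per dose; ED50 with SEM derived from the dose-response.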

Rattus norvegicus [2] = experiment: Inhibition of accumulation of DOPA in rat striatum, after intraperitoneal administration.; format: functional; settings: ip
How it was run: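 Rats dosed ip 1 h before sacrifice; GBL (750 mg/kg ip) and NSD 1015 (100 mg/kg ip) given 30 and 25 min before sacrifice. Striatal DOPA measured by HPLC with electrochemical detection. ED50 is the dose giving half-maximal decrease in DOPA formation, from three to five dose levels with four to five rats per group.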

Rattus norvegicus [3] = experiment: Reversal of 6-OHDA-induced depression in rats, after sc injection after dosing for a period of 30 min; format: functional; settings: 0.5 h
How it was run: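 Rats pretreated at least one month earlier with 6-OHDA (200 μg icv) plus pargyline (50 mg/kg ip) and desmethylimipramine (25 mg/kg ip), giving about 90% brain DA depletion checked in representative animals. Test drug given sc; locomotor activity recorded for 30 min starting immediately after dosing.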

Rattus norvegicus [4] = experiment: Reversal of reserpine induced depression in rats, after sc injection after dosing for a period of 30 min; format: functional; settings: 0.5 h
How it was run: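 Normal rats given reserpine 5 mg/kg 24 h before testing, then test drug sc. Locomotor activity recorded for 30 min starting immediately after dosing. Locomotor stimulation read as reversal of reserpine-induced depression.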

Rattus norvegicus [5] = experiment: Inhibition of locomotor activity in rats after peroral administration of the compound.; format: functional; settings: po
Rattus norvegicus [6] = experiment: Inhibition of locomotor activity in rats, after sc injection after dosing for a period of 30 min; format: functional; settings: 0.5 h
Rattus norvegicus [7] = experiment: Inhibition of dopamine neuronal firing in the anesthetized rats after ip administration at a dose 2.5 mg/kg; format: functional; settings: route intraperitoneal
How it was run: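 Zona compacta DA cells of substantia nigra recorded extracellularly in chloral-anesthetized rats, identified by waveform and firing pattern, with recording sites confirmed histologically. Drug given at 2.5 mg/kg ip via an indwelling catheter. Baseline was the mean rate over the 2 min before injection. Effect was the mean over the 1-min period of maximal inhibition.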

Monkey [8] = experiment: Effect on EPS liability in squirrel monkeys sensitized to haloperidol at 2.5 mg/kg; A=Active; format: functional, organism-based; parameters: dose 2.5 mg/kg; settings: Cercopithecidae
Monkey [9] = experiment: Effect on Inhibition of Sidman avoidance in squirrel monkeys was determined; format: functional; settings: in Saimiri; how it was run: as §1

Row | SMILES | ED50 (Monkey [1]) | ED50 (Rattus norvegicus [2]) | ED50 (Rattus norvegicus [3]) | ED50 (Rattus norvegicus [4]) | ED50 (Rattus norvegicus [5]) | ED50 (Rattus norvegicus [6]) | inhibition in vivo at 2.5 mg/kg (Rattus norvegicus [7]) | EPS (Monkey [8]) | ED50 (Monkey [9])
1 | Nc1cccc(OCCCN2CCN(c3ccccc3)CC2)c1 | 8.5 mg/kg | 12 mg/kg | > 30 mg/kg | > 30 mg/kg | 10.3 mg/kg | 1.8 mg/kg | 85% | – | –
2 | CCCN1CCC[C@H](c2cccc(O)c2)C1 | – | 7.2 mg/kg | 0.6 mg/kg | – | > 30 mg/kg | 8.8 mg/kg | 100% | – | –
3 | CCCN(CCCOc1cccc(N)c1)CCc1ccccc1 | – | – | – | – | > 30 mg/kg | – | 8% | – | –
4 | Nc1cccc(OCCCN2CC=C(c3ccccc3)CC2)c1 | – | 7 mg/kg | 0.13 mg/kg | > 30 mg/kg | 12.1 mg/kg | 0.35 mg/kg | 89% | – | –
5 | CN(C)c1cccc(OCCCN2CCN(c3ccccc3)CC2)c1 | – | – | – | – | 9.2 mg/kg | – | 21% | – | –
6 | CN1CCc2cccc3c2[C@H]1Cc1ccc(O)c(O)c1-3 [APOMORPHINE] | – | 0.3 mg/kg | 0.006 mg/kg | 0.096 mg/kg | > 30 mg/kg | 0.021 mg/kg | 100% | – | –
7 | Nc1cccc(OCCCN2CCN(c3ccccn3)CC2)c1 | – | – | – | – | 9.2 mg/kg | – | 46% | – | –
8 | CSc1ccc2c(c1)N(CCC1CCCCN1C)c1ccccc1S2 (stereo not given) [THIORIDAZINE] | – | – | – | – | – | – | – | Active | 3.9 mg/kg
9 | CNc1cccc(OCCCN2CCN(c3ccccc3)CC2)c1 | – | – | – | – | 9.4 mg/kg | – | 7% | – | –
10 | C1=C(c2ccccc2)CCN(CCCCc2c[nH]c3ccccc23)C1 | – | 2.2 mg/kg | 0.4 mg/kg | > 30 mg/kg | 4.8 mg/kg | 0.64 mg/kg | 100% | – | –
